Source: ChEMBL document CHEMBL1140076, “Discovery and labeling of high-affinity 3,4-diarylpyrazolines as candidate radioligands for in vivo imaging of cannabinoid subtype-1 (CB1) receptors” (J Med Chem, 2008)

How the values were obtained:
[1] = Biodistribution in cynomolgus monkey brain striatum assessed as standardized uptake value at 65 GBq/umol, iv after 48 mins; format: ADME, organism-based, Macaca fascicularis; conditions: in vivo, 0.8 h
Outline: (§1)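 Anesthetized cynomolgus monkeys (3.4, 4.8 kg; ketamine/xylazine i.m., head in stereotactic frame). [11C] radioligand given as i.v. bolus over about 5 s: 56–100 MBq, 0.33–0.81 µg carrier. Brain scanned on ECAT EXACT HR for 93 min. Regions defined on a monkey brain atlas. Decay-corrected activity expressed as %SUV (% injected activity per g tissue × body weight).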

[2] = test system: Pons; assay: Biodistribution in cynomolgus monkey brain pons assessed as standardized uptake value at 65 GBq/umol, iv after 24 mins; format: ADME, organism-based, Macaca fascicularis; conditions: in vivo, 0.4 h; outline: as §1
[3] = Biodistribution in cynomolgus monkey plasma assessed as unchanged drug level at 65 GBq/umol, iv after 45 mins; format: ADME, organism-based, Macaca fascicularis; conditions: read-out: Activity
Outline: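 Venous blood (1 mL) taken 5, 15, 30 and 45 min after i.v. radioligand in anesthetized monkey. Plasma (0.5 mL) mixed with MeCN containing carrier standard and centrifuged at 2000 × g for 1 min. Supernatant counted, then analyzed by reverse-phase radio-HPLC with a MeCN/0.01 M H3PO4 gradient. Parent expressed as % of plasma radioactivity.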

[4] = Biodistribution in cynomolgus monkey brain striatum assessed as standardized uptake value at 56 GBq/umol, iv after 90 mins; format: ADME, organism-based, Macaca fascicularis; conditions: in vivo, 1.5 h; outline: as §1
[5] = Biodistribution in cynomolgus monkey brain striatum assessed as standardized uptake value at 56 GBq/umol, iv after 1.5 mins; format: ADME, organism-based, Macaca fascicularis; conditions: in vivo, 0.025 h; outline: as §1
[6] = target: 5-hydroxytryptamine receptor 2A (Homo sapiens, UniProt P28223); assay: Displacement of [3H]ketanserin from human cloned 5HT2A receptor
[7] = target: Cannabinoid receptor 2 (Homo sapiens, UniProt P34972); assay: Binding affinity to human CB2 receptor by [35S]GTPgammaS binding assay; format: functional
Outline: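 Recombinant human CB2 membranes (7 µg/well) in buffer with 100 mM NaCl, 5 mM MgCl2, 1 mM EDTA, 50 mM HEPES, 10 µM GDP, 100 µM DTT, 0.01% BSA. Incubation 45 min at 30 °C, then filtration and scintillation counting. Nonspecific binding with 20 µM GTPγS. IC50 converted to Ki by Cheng-Prusoff; triplicates.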

[8] = target: Cannabinoid receptor 1 (Homo sapiens, UniProt P21554); assay: Binding affinity to human CB1 receptor by [35S]GTPgammaS binding assay; format: functional
[9] = target: Histamine H3 receptor (Homo sapiens, UniProt Q9Y5N1); assay: Displacement of [3H]alpha methyl histamine from human cloned histamine H3 receptor
[10] = target: Histamine H2 receptor (Homo sapiens, UniProt P25021); assay: Displacement of [3H]tiotidine from human cloned histamine H2 receptor
[11] = test system: Brain; assay: Biodistribution in 1 mg/kg, iv N-(4-fluorobenzyl)-4-(3-(piperidin-1-yl)-1H-indol-1-ylsulfonyl)benzamide pretreated cynomolgus monkey brain assessed as standardized uptake value at […], iv after 90 mins; format: ADME, organism-based, Macaca fascicularis; design: dose 1 mg/kg, route intravenous; conditions: in vivo, 1.5 h
[12] = test system: Brain; assay: Biodistribution in 1 mg/kg, iv N-(4-fluorobenzyl)-4-(3-(piperidin-1-yl)-1H-indol-1-ylsulfonyl)benzamide pretreated cynomolgus monkey brain assessed as standardized uptake value at […], iv after 15 mins; format: ADME, organism-based, Macaca fascicularis; design: dose 1 mg/kg, route intravenous; conditions: in vivo, 0.25 h
[13] = test system: Pons; assay: Biodistribution in cynomolgus monkey brain pons assessed as standardized uptake value at 78 GBq/umol, iv after 90 mins; format: ADME, organism-based, Macaca fascicularis; conditions: in vivo, 1.5 h; outline: as §1
[14] = test system: Pons; assay: Biodistribution in cynomolgus monkey brain pons assessed as standardized uptake value at 78 GBq/umol, iv after 24 mins; format: ADME, organism-based, Macaca fascicularis; conditions: in vivo, 0.4 h; outline: as §1
[15] = Biodistribution in cynomolgus monkey brain striatum assessed as standardized uptake value at 78 GBq/umol, iv after 30 mins; format: ADME, organism-based, Macaca fascicularis; conditions: in vivo, 0.5 h; outline: as §1
[16] = Biodistribution in cynomolgus monkey brain striatum assessed as standardized uptake value at 78 GBq/umol, iv after 90 mins; format: ADME, organism-based, Macaca fascicularis; conditions: in vivo, 1.5 h; outline: as §1

Chain of Cannabinoid receptor 2 (P34972 whole entry): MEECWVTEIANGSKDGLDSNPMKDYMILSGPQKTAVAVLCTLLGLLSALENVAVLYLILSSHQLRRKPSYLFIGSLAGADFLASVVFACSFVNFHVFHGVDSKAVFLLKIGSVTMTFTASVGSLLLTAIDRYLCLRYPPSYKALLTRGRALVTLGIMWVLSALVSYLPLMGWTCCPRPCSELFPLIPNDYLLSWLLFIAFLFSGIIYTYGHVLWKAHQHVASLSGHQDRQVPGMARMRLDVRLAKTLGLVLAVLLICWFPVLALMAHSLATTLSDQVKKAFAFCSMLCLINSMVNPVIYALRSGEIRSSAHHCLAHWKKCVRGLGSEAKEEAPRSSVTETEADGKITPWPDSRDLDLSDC
Chain of Cannabinoid receptor 1 (P21554 whole entry): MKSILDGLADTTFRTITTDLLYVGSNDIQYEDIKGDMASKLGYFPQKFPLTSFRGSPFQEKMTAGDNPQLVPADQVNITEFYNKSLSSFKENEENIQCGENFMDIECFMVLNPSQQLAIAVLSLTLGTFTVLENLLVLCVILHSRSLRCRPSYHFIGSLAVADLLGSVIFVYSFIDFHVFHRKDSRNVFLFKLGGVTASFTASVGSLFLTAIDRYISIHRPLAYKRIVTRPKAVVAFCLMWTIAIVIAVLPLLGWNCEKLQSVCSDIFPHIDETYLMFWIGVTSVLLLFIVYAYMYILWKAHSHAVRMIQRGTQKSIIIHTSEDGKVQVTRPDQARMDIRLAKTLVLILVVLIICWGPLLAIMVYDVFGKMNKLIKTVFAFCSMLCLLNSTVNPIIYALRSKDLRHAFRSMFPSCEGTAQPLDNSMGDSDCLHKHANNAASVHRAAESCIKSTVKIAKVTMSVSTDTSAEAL
Chain of Histamine H3 receptor (Q9Y5N1 whole entry): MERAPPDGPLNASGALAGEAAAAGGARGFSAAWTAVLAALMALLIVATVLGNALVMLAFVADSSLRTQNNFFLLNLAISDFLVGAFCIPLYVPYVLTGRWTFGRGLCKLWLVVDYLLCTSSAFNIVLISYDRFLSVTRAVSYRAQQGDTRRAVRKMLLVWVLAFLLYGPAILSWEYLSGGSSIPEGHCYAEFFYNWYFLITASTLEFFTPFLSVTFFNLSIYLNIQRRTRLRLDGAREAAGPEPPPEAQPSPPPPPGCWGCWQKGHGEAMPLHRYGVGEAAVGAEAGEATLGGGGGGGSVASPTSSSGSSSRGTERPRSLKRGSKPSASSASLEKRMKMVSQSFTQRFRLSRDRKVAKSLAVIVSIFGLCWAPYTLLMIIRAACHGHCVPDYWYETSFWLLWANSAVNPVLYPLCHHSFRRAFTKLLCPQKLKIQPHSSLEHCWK
Chain of Histamine H2 receptor (P25021 whole entry): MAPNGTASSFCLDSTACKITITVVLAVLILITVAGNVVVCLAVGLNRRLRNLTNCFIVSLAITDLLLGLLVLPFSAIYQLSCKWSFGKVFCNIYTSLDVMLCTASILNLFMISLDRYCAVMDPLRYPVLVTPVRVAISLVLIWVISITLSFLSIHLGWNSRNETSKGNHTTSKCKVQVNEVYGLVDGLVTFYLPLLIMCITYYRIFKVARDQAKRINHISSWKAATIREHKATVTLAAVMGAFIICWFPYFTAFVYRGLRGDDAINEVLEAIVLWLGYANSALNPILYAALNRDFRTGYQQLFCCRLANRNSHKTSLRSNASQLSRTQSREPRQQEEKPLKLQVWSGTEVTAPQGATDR
Chain of 5-hydroxytryptamine receptor 2A (P28223 whole entry): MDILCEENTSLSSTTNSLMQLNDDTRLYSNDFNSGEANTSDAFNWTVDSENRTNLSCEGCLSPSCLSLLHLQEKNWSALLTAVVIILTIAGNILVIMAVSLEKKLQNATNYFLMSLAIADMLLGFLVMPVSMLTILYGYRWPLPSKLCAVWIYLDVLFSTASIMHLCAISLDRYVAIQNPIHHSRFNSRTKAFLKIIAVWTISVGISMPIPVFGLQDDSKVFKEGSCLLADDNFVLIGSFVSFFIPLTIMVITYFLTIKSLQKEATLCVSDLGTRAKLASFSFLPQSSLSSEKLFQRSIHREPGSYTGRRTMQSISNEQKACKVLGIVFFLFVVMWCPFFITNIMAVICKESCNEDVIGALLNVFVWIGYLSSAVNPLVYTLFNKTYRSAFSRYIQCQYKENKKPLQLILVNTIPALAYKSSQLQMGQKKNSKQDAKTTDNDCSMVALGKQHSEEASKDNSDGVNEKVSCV

SMILES	IC50 [7]	Ki [7]	IC50 [8]	Ki [8]	also measured
N#[11C]c1ccc(S(=O)(=O)/N=C(\N)N2C[C@H](c3ccccc3)C(c3ccc(Cl)cc3)=N2)cc1	–	–	–	–	Drug uptake [1]: 200%; Drug uptake [2]: 125%; remaining at 0.75 h [3]: 50%
N#[11C]c1ccc(S(=O)(=O)/N=C(\N)N2C[C@@H](c3ccccc3)C(c3ccc(Cl)cc3)=N2)cc1	–	–	–	–	Drug uptake [4]: 95%; Drug uptake [5]: 280%
N#Cc1ccc(S(=O)(=O)/N=C(\N)N2C[C@H](c3ccccc3)C(c3ccc(Cl)cc3)=N2)cc1	> 33000 nM	> 5000 nM	2.8 nM	0.5 nM	Ki [6]: > 7710 nM; Ki [9]: > 10000 nM; Ki [10]: > 10000 nM
N/C(=N\S(=O)(=O)c1ccc(I)cc1)N1C[C@H](c2ccccc2)C(c2ccc(Cl)cc2)=N1	> 33000 nM	> 5000 nM	1.9 nM	0.3 nM	–
N/C(=N\S(=O)(=O)c1ccc(I)cc1)N1C[C@@H](c2ccccc2)C(c2ccc(Cl)cc2)=N1	> 33000 nM	> 5000 nM	104 nM	17.4 nM	–
N#Cc1ccc(S(=O)(=O)/N=C(\N)N2C[C@@H](c3ccccc3)C(c3ccc(Cl)cc3)=N2)cc1	> 33000 nM	> 5000 nM	100 nM	16.9 nM	–
N#[11C]c1ccc(S(=O)(=O)/N=C(\N)N2CC(c3ccccc3)C(c3ccc(Cl)cc3)=N2)cc1 (racemic)	–	–	–	–	Drug uptake [11]: 85%; Drug uptake [12]: 175%; Drug uptake [13]: 124%; Drug uptake [14]: 150%; Drug uptake [15]: 220%; Drug uptake [16]: 180%
